The values that follow come from ChEMBL document CHEMBL5038571, “Design and Synthesis of EZH2-Based PROTACs to Degrade the PRC2 Complex for Targeting the Noncatalytic Activity of EZH2” (J Med Chem, 2021).

Calls of active or inactive are those of the source. The rule behind the calls is not given here.

The target of experiment [1] is T1, Protein cereblon/Histone-lysine N-methyltransferase EZH2 (Homo sapiens) (UniProt Q15910+Q96SW2). The experiment is described as follows: PROTAC activity at CRBN E3 ligase/EZH2 in PRC2 complex in human WSUDLCL2 cells assessed as induction of SUZ12 degradation at 1 uM measured up to 2 hrs by Western blot analysis. As to conditions: time hrs <=2. The format is cell-based. On the technique in general: A western blot detects proteins with antibodies after separation by electrophoresis.
T1 sequence (Q15910 whole entry, looked up): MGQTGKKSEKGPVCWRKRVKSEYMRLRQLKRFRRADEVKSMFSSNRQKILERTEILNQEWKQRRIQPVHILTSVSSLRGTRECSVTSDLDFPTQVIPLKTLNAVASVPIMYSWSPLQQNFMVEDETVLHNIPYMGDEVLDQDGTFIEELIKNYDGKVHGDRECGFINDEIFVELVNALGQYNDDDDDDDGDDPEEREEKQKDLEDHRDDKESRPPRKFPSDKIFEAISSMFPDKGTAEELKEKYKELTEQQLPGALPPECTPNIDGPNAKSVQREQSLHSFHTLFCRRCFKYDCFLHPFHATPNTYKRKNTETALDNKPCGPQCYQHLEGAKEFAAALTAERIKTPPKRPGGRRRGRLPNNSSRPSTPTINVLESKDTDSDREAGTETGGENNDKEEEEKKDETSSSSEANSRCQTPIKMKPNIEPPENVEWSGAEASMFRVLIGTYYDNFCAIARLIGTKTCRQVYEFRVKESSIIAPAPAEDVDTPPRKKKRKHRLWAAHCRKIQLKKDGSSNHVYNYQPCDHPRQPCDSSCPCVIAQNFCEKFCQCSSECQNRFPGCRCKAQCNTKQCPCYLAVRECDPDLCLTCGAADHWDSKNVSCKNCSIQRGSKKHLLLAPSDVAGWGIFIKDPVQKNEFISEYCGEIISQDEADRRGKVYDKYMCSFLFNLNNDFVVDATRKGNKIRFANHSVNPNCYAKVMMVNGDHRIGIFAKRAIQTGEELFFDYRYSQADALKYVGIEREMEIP
T1 sequence (Q96SW2 whole entry, looked up): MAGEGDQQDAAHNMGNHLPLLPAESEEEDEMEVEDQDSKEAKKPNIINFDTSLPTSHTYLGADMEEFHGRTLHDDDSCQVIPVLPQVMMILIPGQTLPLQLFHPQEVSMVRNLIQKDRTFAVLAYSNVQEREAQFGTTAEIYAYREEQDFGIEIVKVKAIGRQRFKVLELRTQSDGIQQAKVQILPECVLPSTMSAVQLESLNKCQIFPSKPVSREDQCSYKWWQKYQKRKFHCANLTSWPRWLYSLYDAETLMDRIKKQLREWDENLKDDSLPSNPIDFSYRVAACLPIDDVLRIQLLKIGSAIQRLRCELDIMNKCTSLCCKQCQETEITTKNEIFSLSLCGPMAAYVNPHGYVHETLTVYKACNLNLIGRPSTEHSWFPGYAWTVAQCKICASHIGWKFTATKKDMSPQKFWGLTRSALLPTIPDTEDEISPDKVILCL

The target of experiment [2] is T1, Protein cereblon/Histone-lysine N-methyltransferase EZH2 (Homo sapiens). The experiment is described as follows: PROTAC activity at CRBN E3 ligase/EZH2 in PRC2 complex in human WSUDLCL2 cells assessed as induction of SUZ12 degradation by measuring reduction in SUZ12 protein level at 1 uM measured after 48 to 72 hrs by Western blot analysis. It is filed as cell-based. The settings on record: time 48-72 hrs.

The target is the same in experiment [3]. The experiment is described as follows: PROTAC activity at CRBN E3 ligase/EZH2 in PRC2 complex in human WSUDLCL2 cells assessed as induction of EED degradation by measuring reduction in EED protein level at 1 uM measured after 48 to 72 hrs by Western blot analysis. It is filed as cell-based. The settings on record: time 48-72 hrs.
Experiment [4] shares this target. The experiment is described as follows: PROTAC activity at CRBN E3 ligase/EZH2 in PRC2 complex in human DU-145 cells assessed as induction of EZH2 degradation by measuring reduction in EZH2 protein level at 1 uM incubated for 48 hrs by Western blot analysis. It is filed as cell-based. The method in brief:
(§1)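 Cancer cell lines exposed to 1 μM compound for 48 h. Lysates immunoblotted (SDS-PAGE, nitrocellulose, 5% milk block, primary antibody overnight at 4 °C) for EZH2, SUZ12, EED, RbAp48 and H3K27me3. Bands quantified by densitometry and normalized to GAPDH.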

For experiment [5] the target is unchanged. The experiment is described as follows: PROTAC activity at CRBN E3 ligase/EZH2 in PRC2 complex in human A2780 cells assessed as induction of SUZ12 degradation by measuring reduction in SUZ12 protein level at 1 uM incubated for 48 hrs by Western blot analysis. It is filed as cell-based. The method in brief: as §1
For experiment [6] the target is unchanged. The experiment in a line: PROTAC activity at CRBN E3 ligase/EZH2 in PRC2 complex in human SK-OV-3 cells assessed as induction of EED degradation by measuring reduction in EED protein level at 1 uM incubated for 48 hrs by Western blot analysis. The format is cell-based. The method in brief: (§2)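 Cells cultured in DMEM or RPMI 1640 with 10% FBS and 1% penicillin-streptomycin, 37 °C, 5% CO2; exposed to 1 μM compound for 48 h. Lysates run on SDS-PAGE and transferred to nitrocellulose. Blocked 2 h in 5% skim milk, primary antibody overnight at 4 °C, then secondary antibody. Chemiluminescent detection of PRC2 subunits and H3K27me3.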

For experiment [7] the target is unchanged. The experiment is described as follows: PROTAC activity at CRBN E3 ligase/EZH2 in PRC2 complex in human SK-OV-3 cells assessed as reduction in H3K27me3 level at 1 uM incubated for 48 hrs by Western blot analysis. It is filed as cell-based. In outline: as §2
For experiment [8] the target is unchanged. The experiment is described as follows: PROTAC activity at CRBN E3 ligase/EZH2 in PRC2 complex in human WSUDLCL2 cells assessed as downregulation of EED expression at 1 uM pretreated with MG-132 for 4 hrs followed by compound addition and measured after 48 hrs by Western blot analysis. The format is cell-based. In outline: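 WSU-DLCL-2 cells pretreated 4 h with the named inhibitor, then compound added and incubated a further 48 h. EZH2, SUZ12, EED and RbAp48 measured by western blot (nitrocellulose transfer, skim-milk block, primary antibody overnight at 4 °C, chemiluminescent detection).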

For experiment [9] the target is unchanged. The experiment in a line: PROTAC activity at CRBN E3 ligase/EZH2 in PRC2 complex in human WSUDLCL2 cells assessed as increase in EZH2 ubiquitination at 1 uM measured after 48 hrs by co-immunoprecipitation assay. The format is cell-based. The method in brief: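 WSU-DLCL-2 cells treated with 1 μM compound for 48 h and lysed in RIPA buffer. Lysates incubated with antibodies overnight at 4 °C, then 3 h with Protein G agarose beads at 4 °C. Proteins eluted in IP buffer and ubiquitination of the target probed by immunoblot.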

A further experiment concerns WSUDLCL2. The experiment in a line: Upregulation of TNFRSF21 mRNA expression in human WSUDLCL2 cells at 1 uM incubated for 48 hrs by qRT-PCR analysis. The format is functional, cell-based. In outline:
(§3)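 WSU-DLCL-2 or Pfeiffer cells treated 48 h. Trizol RNA extraction, reverse transcription, SYBR qPCR (95 °C 30 s; 40 cycles of 95 °C 6 s, 60 °C 20 s). mRNA normalized to DMSO-treated cells; mean ± SD of three independent experiments, t-test.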
Background: Quantitative PCR measures a nucleic acid by following its amplification.

The subject of the next experiment is Pfeiffer. The experiment is described as follows: Upregulation of TNFRSF21 mRNA expression in human Pfeiffer cells at 1 uM incubated for 48 hrs by qRT-PCR analysis. The format is functional, cell-based. The method in brief:
as §3

The test system of another experiment is A549. The experiment in a line: Downregulation of CHEK1 mRNA expression in human A549 cells at 10 uM incubated for 48 hrs by qRT-PCR analysis. The format is functional, cell-based. In outline:
(§4)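 Cells treated 48 h. Total RNA extracted with Trizol, reverse-transcribed, and SYBR RT-qPCR run: 95 °C 30 s, then 40 cycles of 95 °C 6 s and 60 °C 20 s. mRNA normalized to the DMSO-treated group. Mean SD of three independent experiments, t-test versus DMSO.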

The subject of the next experiment is NCI-H1299. The experiment in a line: Downregulation of […] mRNA expression in human NCI-H1299 cells at 10 uM incubated for 48 hrs by qRT-PCR analysis. The format is functional, cell-based. The method in brief: as §4
A further experiment has as its system MDA-MB-468. The experiment is described as follows: Downregulation of CEP76 mRNA expression in human MDA-MB-468 cells at 10 uM incubated for 48 hrs by qRT-PCR analysis. It is filed as functional, cell-based. In outline:
as §4

The target in experiment [10] is T2, Histone-lysine N-methyltransferase EZH1 (Homo sapiens, UniProt Q92800).
T2 sequence (Q92800 whole entry): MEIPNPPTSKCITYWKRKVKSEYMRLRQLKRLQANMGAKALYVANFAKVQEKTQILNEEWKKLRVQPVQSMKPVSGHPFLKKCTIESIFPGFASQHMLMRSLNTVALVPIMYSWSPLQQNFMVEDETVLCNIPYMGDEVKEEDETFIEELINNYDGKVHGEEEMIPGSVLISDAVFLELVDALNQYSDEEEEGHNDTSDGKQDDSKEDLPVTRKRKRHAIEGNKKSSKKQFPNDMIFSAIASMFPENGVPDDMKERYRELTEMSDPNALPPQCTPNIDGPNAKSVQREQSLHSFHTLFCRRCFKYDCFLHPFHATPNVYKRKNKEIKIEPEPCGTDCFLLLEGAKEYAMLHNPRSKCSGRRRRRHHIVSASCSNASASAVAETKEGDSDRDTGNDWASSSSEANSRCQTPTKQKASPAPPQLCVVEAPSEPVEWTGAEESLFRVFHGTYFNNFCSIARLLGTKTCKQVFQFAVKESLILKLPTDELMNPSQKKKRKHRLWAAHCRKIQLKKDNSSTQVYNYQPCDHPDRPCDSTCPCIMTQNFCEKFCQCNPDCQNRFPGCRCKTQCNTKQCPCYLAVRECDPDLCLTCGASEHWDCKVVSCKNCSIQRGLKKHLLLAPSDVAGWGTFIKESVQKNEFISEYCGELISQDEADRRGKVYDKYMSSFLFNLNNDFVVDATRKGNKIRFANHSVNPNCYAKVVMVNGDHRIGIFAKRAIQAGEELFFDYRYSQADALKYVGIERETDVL
The experiment is described as follows: Inhibition of recombinant full length human N-terminal FLAG-tagged EZH1 in PRC2 complex expressed in baculovirus system using SAM as substrate preincubated for 15 mins followed by substrate addition and measured after 60 mins by AlphaLISA immunodetection assay. In general terms: In Alpha technology, singlet oxygen from a donor bead excites a nearby acceptor bead.

On to `CCN(c1cc(-c2ccc(CN3CCN(CCCCCCCOc4cccc5c4C(=O)N(C4CCC(=O)NC4=O)C5=O)CC3)cc2)cc(C(=O)NCc2c(C)cc(C)[nH]c2=O)c1C)C1CCOCC1` (stereo not given), for which the outcome in experiment [1] and in experiment [8] was inactive. Besides, the outcome in experiment [2], in experiment [3], in experiment [4], in experiment [5], in experiment [6] and in experiment [7] was Active. Besides, the result (in experiment [9]; with WSUDLCL2; in the experiment with Pfeiffer; in the experiment with A549; in the experiment with NCI-H1299; in the experiment on MDA-MB-468) was Active. Besides, the IC50 (in general, the concentration that gives 50% inhibition) in experiment [10] is 179 nM.
